# GASC1 inh = inhibitors of GASC-1 (KDM4C) histone demethylase, primary screen, biochemical, single concentration HTS | Lysine-specific demethylase 4C (Homo sapiens), Q9H3R0 | GST-KDM4C 2-372, H3K9me3 peptide, LANCE TR-FRET | inhibition, % at 12.5 µM | actives 0.15% (n = 96,000) | AID 720574, 2013;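 active means mean replicate inhibition above about 25%, with at least 55% of replicates also reaching it, limit read from the data, passing the limit was not always enough; inconclusive means only one of those two conditions met; inactive means neither condition met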
#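 Assay system: GST-GASC-1 enzyme fragment 2-372 | Amount: 10 nM enzyme | Medium: HEPES buffer, pH 7.5, plus ascorbate | Reagent: H3K9me3 peptide substrate, Fe(II), 2-oxoglutarate | Doses: Single-point compound screen | Incubation: 30 min demethylation and 1 h detection at room temperature | Measured by: LANCE TR-FRET, excitation 340 nm, emissions 618 and 671 nm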
# T cruzi growth-1 = T. cruzi intracellular proliferation inhibitors, primary screen, cell-based, beta-gal Tulahuen parasites, NIH3T3 host, luminescence; T. cruzi beta-gal in NIH3T3, GalScreen luminescence, 90 h; inhibition, % at 8.34 µM; actives 5.9% (n = 77,000); AID 624255, 2012;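 active means mean inhibition above about 93%, with at least 55% of replicates each passing it, limit read from the data, passing the limit was not always enough; inconclusive means only one of those two conditions holds; inactive means neither condition holds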
# Pf Dd2 growth = P. falciparum Dd2 growth inhibitors, primary screen, SYBR Green fluorescence, single dose replicates; 72 h; hits give low values; activity change, % at 10 µM; actives 2.3% (n = 94,000); in the data active means activity change below about -80%; inconclusive means no clear call, values can overlap the other calls
# IDH1 R132H inh = inhibitors of IDH1 R132H reductase, primary screen, biochemical, plate reader, single point. Isocitrate dehydrogenase [NADP] cytoplasmic (Homo sapiens), O75874. diaphorase/resazurin fluorescence, 60 min. inhibition, % at 10 µM. actives 0.18% (n = 70,000); in the data active means inhibition above about 34%; inconclusive means no clear call, values can overlap the other calls; inactive means below about 11%
# Target sequence (O75874 whole entry R132H): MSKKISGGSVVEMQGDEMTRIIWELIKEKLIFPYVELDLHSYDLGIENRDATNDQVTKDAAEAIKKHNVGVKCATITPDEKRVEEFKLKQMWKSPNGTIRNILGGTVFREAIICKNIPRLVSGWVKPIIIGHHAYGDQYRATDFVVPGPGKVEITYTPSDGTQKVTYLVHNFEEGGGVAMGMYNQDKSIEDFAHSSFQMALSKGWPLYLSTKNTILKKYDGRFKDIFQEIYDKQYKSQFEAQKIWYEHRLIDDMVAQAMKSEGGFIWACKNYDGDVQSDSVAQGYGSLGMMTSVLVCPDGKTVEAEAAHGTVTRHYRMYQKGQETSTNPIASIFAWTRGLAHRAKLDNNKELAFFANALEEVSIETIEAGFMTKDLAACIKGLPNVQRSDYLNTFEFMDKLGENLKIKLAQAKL
# T cruzi growth-2 = T. cruzi intracellular proliferation inhibitors, confirmation, cell-based, NIH3T3 host, beta-gal parasite, luminescence, cherry-pick; shares compounds with T cruzi growth-1; T. cruzi beta-gal in NIH3T3, GalScreen luminescence, 90 h; inhibition, % at 8.35 µM; actives 72% (n = 5,600); AID 651739, 2012;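 active means mean replicate inhibition above about 95% and at least 55% of replicates individually reaching it, limit read from the data; inconclusive means only one of the two criteria is met; inactive means neither criterion is met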
# T cruzi growth-3 = inhibitors of intracellular T. cruzi replication, confirmation, NIH3T3 host cells, beta-gal parasites, cherry-pick, set 2. actives 21% (n = 5,600). T. cruzi beta-gal in NIH3T3, GalScreen luminescence, 90 h. AID 651740, 2012. inhibition, % at 2.09 µM. shares compounds with T cruzi growth-1;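 active means mean inhibition above about 95%, with at least 55% of replicates also reaching it, limit read from the data; inconclusive means meets just one of the two conditions; inactive means meets neither condition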
# 3T3 cytotox = cytotoxicity in mouse NIH/3T3 fibroblasts, confirmation, cytotoxicity control for T. cruzi proliferation inhibitor project, cell-based, cherry-pick, single point | cytotoxicity (signal decrease), % at 8.35 µM | actives 14% (n = 5,600) | NIH/3T3 viability, CellTiter-Glo ATP luminescence, 90 h | shares compounds with T cruzi growth-1 | AID 651742, 2012;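 active means mean signal decrease across replicates above about 35% based on untreated-well scatter, with enough replicates individually passing, limit read from the data; inconclusive means no rule stated though some were filed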
# 3T3 cytotox 2 = NIH/3T3 fibroblast cytotoxicity, confirmation, cytotoxicity control, cell-based, cherry-pick, single point, set 2. shares compounds with T cruzi growth-1. NIH/3T3 viability, CellTiter-Glo ATP luminescence, 90 h. inhibition, % at 24.9 µM. actives 56% (n = 5,600);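 active means mean loss of cell viability signal at or above a set limit, and enough replicates individually reaching it; inconclusive means meets only the mean limit or only the replicate share; inactive means meets neither condition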
# Hits are given with their value; - = inactive; ? = inconclusive; . = no result shown; + = active, no number. The list is not random: actives were taken first. Their share in the collection is about 5.8%.
SMILES,GASC1 inh,T cruzi growth-1,Pf Dd2 growth,IDH1 R132H inh,T cruzi growth-2,T cruzi growth-3,3T3 cytotox,3T3 cytotox 2
O=C(CSc1nc2sc3c(c2c(=O)n1Cc1ccco1)CCC3)N1CCCc2ccccc21,.,.,.,-,.,.,.,.
CC(C)CC#Cc1cnc2c(c1)C(=O)N([C@H](C)CO)C[C@@H](C)[C@@H](CN(C)S(=O)(=O)c1ccccc1)O2,-,-,-,-,.,.,.,.
C[C@H]1CCCCO[C@H](CN(C)S(=O)(=O)c2ccc(F)cc2)[C@@H](C)CN([C@@H](C)CO)C(=O)c2cc(NS(=O)(=O)c3ccc(F)cc3)ccc2O1,-,99,-,-,110,-,-,-
C[C@H]1CCCCO[C@H](CN(C)C(=O)Nc2ccc(C(F)(F)F)cc2)[C@@H](C)CN([C@@H](C)CO)C(=O)c2cc(N(C)C)ccc2O1,-,99,-,.,100,-,-,-
CCCCCC1OC2=C(C(=O)N(OC)C2CSCC(O)C(=O)O)C(O)C1(C)O (stereo not given),.,.,.,-,.,.,.,.
Cc1ccc(S(=O)(=O)Nc2ccc3c(c2)C(=O)N([C@@H](C)CO)C[C@@H](C)[C@H](CN(C)S(=O)(=O)c2ccccc2)OCCCC[C@@H](C)O3)cc1,-,104.7,-,-,106.3,-,-,-
C[C@H](CO)N1C[C@H](C)[C@H](CN(C)Cc2ccc(C(=O)Nc3ccccc3N)cc2)Oc2c(NS(=O)(=O)c3cccs3)cccc2C1=O,-,107,-,.,99,-,-,26
COc1ccc(CCN2C(=O)C(C)SC2c2cccnc2)cc1 (stereo not given),.,.,.,-,.,.,.,.
CC(C)CC#Cc1cnc2c(c1)C(=O)N([C@@H](C)CO)C[C@H](C)[C@@H](CN(C)Cc1ccc3c(c1)OCO3)O2,-,-,-,-,.,.,.,.
Cc1c(Br)c([N+](=O)[O-])nn1CC(=O)Nc1cccnc1,.,.,.,-,.,.,.,.
Cc1sc(NC(=O)COc2ccc(Cl)cc2Cl)c(C(N)=O)c1C,.,.,.,-,.,.,.,.
COc1ccccc1-c1ccc([C@H]2[C@H](C#N)N(C(=O)C3CCC3)[C@H]2CO)cc1,-,-,-,.,.,.,.,.
CCC(=O)N(C)C[C@@H]1Oc2cc(C#CCC(C)C)ccc2S(=O)(=O)N([C@H](C)CO)C[C@H]1C,-,-,-,-,.,.,.,.
O=C(N/N=C/c1ccc(O)c(O)c1O)c1ccccn1,.,.,.,-,.,.,.,.
N#C[C@H]1[C@H](c2ccc(C3=CCCCC3)cc2)[C@@H](CO)N1C(=O)c1cccc(F)c1,-,98.1,-,.,100.2,-,-,44.8
C/C=C/c1cnc2c(c1)C(=O)N([C@@H](C)CO)C[C@H](C)[C@@H](CN(C)Cc1ccccc1F)O2,-,.,-,-,.,.,.,.
C[C@H]1CN([C@@H](C)CO)S(=O)(=O)c2ccc(C3=CCCCC3)cc2O[C@H]1CN(C)S(=O)(=O)c1ccc(F)cc1,-,125.4,-83.1,.,108.8,104.6,-,49.7
CC(C)NC(=O)N1[C@H](C#N)[C@H](c2ccc(-c3ccc(F)cc3)cc2)[C@@H]1CO,-,?,?,.,96,109,-,-
CS(=O)(=O)N(CC(=O)NC1CCCC1)c1ccc(Cl)cc1,.,.,.,-,.,.,.,.
O=C(c1ccncc1)N1CCCCN2[C@H](CO)[C@H](c3ccc(-c4ccccc4)cc3)[C@@H]2C1,-,119.5,-,.,-,-,-,-
CN(C)C(=O)c1cccc(-c2ccc3c(c2)[C@H]2[C@H](CCN2C(=O)c2ccccc2F)[C@H](CO)N3)c1,-,99.3,-,.,103.4,-,-,-
COc1ccc(S(=O)(=O)Nc2ccc3c(c2)C(=O)N([C@H](C)CO)C[C@H](C)[C@@H](CN(C)S(=O)(=O)c2ccc(Cl)cc2)OCCCC[C@@H](C)O3)cc1,-,101.2,-,-,108.1,-,-,36.5
Cc1cc(C)c(NC(=O)CN(c2ccc(Cl)cc2)S(C)(=O)=O)c(C)c1,.,.,.,-,.,.,.,.
Cc1ccccc1S(=O)(=O)N1CC[C@H]2[C@H](CO)Nc3ccc(-c4ccccc4F)cc3[C@H]21,-,108.8,-,.,98.5,-,43.3,103.4
COc1ccc(S(=O)(=O)N(C)C[C@@H]2OCCCC[C@@H](C)Oc3ccc(NC(=O)Nc4ccc(F)cc4)cc3C(=O)N([C@@H](C)CO)C[C@H]2C)cc1,-,111,-,.,107,-,-,-
SMILES,GASC1 inh,T cruzi growth-1,Pf Dd2 growth,IDH1 R132H inh,T cruzi growth-2,T cruzi growth-3,3T3 cytotox,3T3 cytotox 2
N#C[C@H]1[C@@H](c2ccc(C#CC3CCCCC3)cc2)[C@H](CO)N1C(=O)Nc1ccc(F)cc1,-,.,-,.,.,.,.,.
CO[C@@H]1CN(C)C(=O)c2ccc(NS(=O)(=O)c3cccc(C)c3)cc2OC[C@@H](C)N(Cc2cc(F)ccc2F)C[C@H]1C,-,98,-,-,106,-,-,-
CO[C@H]1CN(C)C(=O)c2ccc(NC(=O)NC(C)C)cc2OC[C@@H](C)N(Cc2ccccn2)C[C@H]1C,-,109,-,-,-,-,-,-
N#Cc1c(NC(=O)Cn2cnc3scc(-c4ccccc4)c3c2=O)sc2c1CCC2,.,.,.,-,.,.,.,.
COc1cccc(NC(=O)N(C)C[C@@H]2Oc3cc(C#Cc4ccc(F)cc4)ccc3S(=O)(=O)N([C@@H](C)CO)C[C@H]2C)c1,-,105,-,-,109,105,48,30
COc1cc2c(cc1NC(=O)COc1ccc(Br)cc1Cl)oc1ccccc12,.,.,.,-,.,.,.,.
CCc1ccc2oc(-c3cccc(NC(=O)COc4ccccc4)c3)nc2c1,.,.,.,-,.,.,.,.
COc1ccc2c3c(n(C)c2c1)[C@@H](CO)N(Cc1cccnc1)CC31CCN(C(=O)NC(C)C)CC1,-,.,-,.,.,.,.,.
COC(=O)[C@@H]1[C@@H](CO)[C@@H]2Cn3c(ccc(-c4ccccc4OC)c3=O)[C@@H]2N1CC1CCCC1,-,+,.,.,-,-,-,33
CCN1CCN(c2c(Cl)cccc2NC(=O)c2ccc(-c3ccccc3[N+](=O)[O-])o2)CC1,.,.,.,-,.,.,.,.

# Screening results deposited in PubChem BioAssay by Broad Institute.
